As a reminder, the Ki is the dissociation constant of the complex between target and ligand, obtained from inhibition or displacement. As a reminder, the solubility is the concentration that dissolves in the medium under given conditions. A word on the logP: it is the decadic logarithm of the partition coefficient of the neutral form, usually between octanol and water. One may read the AUC as concentration integrated over time. The term inhibition denotes how much of the control response was suppressed.

The nature of series [1]: Displacement of [Phe13,125I]Tyr19]-MCH from human MCHR1 E4Q/A5T double mutant expressed in HEK293 cells by TopCount scintillation counting method. The format is cell-based.
Series [2] in a line: Metabolic stability in human liver microsomes assessed as compound remaining at 3 uM measured after 10 min. The settings on record: read-out: Stability. The format is ADME. The gist of the method:
(§1)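 Test compound at 3.0 µM incubated with liver microsomes for 10 minutes; read-out is percent of parent remaining.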
Background: Liver microsomes are vesicles of endoplasmic reticulum, rich in cytochrome P450 enzymes.

A short description of series [3]: Metabolic stability in rat liver microsomes assessed as compound remaining at 3 uM measured after 10 min. The settings on record: read-out: Stability. The series is classed as ADME. An outline of the steps: as §1
Series [4] can be described thus: Solubility of the compound in phosphate buffer at pH 6.4. The format is physicochemical. An outline of the steps: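 Solubility of parent compounds and prodrugs measured in 50 mM phosphate buffer, pH 6.4.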
Series [5] in a line: Drug uptake in Sprague-Dawley rat brain assessed as parent compound level at 10 mg/kg, po measured after 8 hrs. The format is ADME, organism-based. The settings on record: read-out: Drug uptake. The gist of the method:
(§2)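 Sprague-Dawley rats dosed orally once at 10 mg/kg as parent or glycinate prodrug (prodrug dose adjusted to parent), vehicle 0.5% Methocel/0.1% Tween 80/99.4% water; parent compound measured in brain 8 h post dose, n = 2.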

Series [6] is described as follows: Lipophilicity, log P of the compound at pH 7 by HPLC analysis. The format is physicochemical. The settings on record: buffer. The gist of the method:
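LogP determined by HPLC at pH 7.0.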

Series [7] is described as follows: Plasma concentration in Sprague-Dawley rat assessed as parent compound level at 10 mg/kg, po measured after 8 hrs. The series is classed as ADME, organism-based. The gist of the method: (§3)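 SD rats given 10 mg/kg orally as parent or glycine prodrug (prodrug dose adjusted to parent), in 0.5% Methocel/0.1% Tween 80/99.4% water. Plasma and brain levels of parent measured 8 h post dose, n = 2; 0–8 h plasma AUC also determined.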

A short description of series [8]: Protein binding in rat plasma assessed as unbound fraction. The series is classed as ADME, cell-free. The gist of the method: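 Plasma protein binding reported as % free drug in rat, DIO rat, dog, cynomolgus monkey, rabbit and human plasma.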
Series [9] in a line: Metabolic stability in mouse liver microsomes assessed as compound remaining at 3 uM measured after 10 min. The series is classed as ADME. The following applies: read-out: Stability. The gist of the method:
as §1

Series [10] in a line: Protein binding in Sprague-Dawley rat plasma at 10 mg/kg, po qd for 4 days. The series is classed as ADME, organism-based. The settings on record: read-out: PPB.
Series [11] is described as follows: AUC in Sprague-Dawley rat assessed as parent compound level at 10 mg/kg, po measured after 8 hrs. The following applies: in vivo. More on the design: dose 10 mg/kg, time < 8 hr, route oral. The series is classed as ADME, organism-based.
Series [12] has as its system Rattus norvegicus. In words: Antiobesity activity in DIO Sprague-Dawley rat model assessed as reduction in caloric intake at 10 mg/kg, po qd for 28 days relative to vehicle control. The series is classed as functional. Also on record: scale not given: the % may be the effect or the level left.
For series [13], the system named is Rattus norvegicus. In words: Antiobesity activity in DIO Sprague-Dawley rat model assessed as reduction in body weight at 10 mg/kg, po qd for 28 days relative to vehicle control. The series is classed as functional. Also on record: scale not given: the % may be the effect or the level left.
A short description of series [14]: Drug uptake in Sprague-Dawley rat brain at 10 mg/kg, po measured after 8 hrs. The format is ADME, organism-based. The following applies: read-out: Drug uptake. An outline of the steps:
as §2

Series [15] in a line: Plasma concentration in Sprague-Dawley rat at 10 mg/kg, po measured after 8 hrs. The format is ADME, organism-based. An outline of the steps:
as §3

The nature of series [16]: AUC in Sprague-Dawley rat at 10 mg/kg, po measured after 8 hrs. The format is ADME, organism-based. More on the design: time < 8 hr, dose 10 mg/kg, route oral. The following applies: in vivo.
Another series deals with hERG (KCNH2) (Homo sapiens, UniProt Q12809). In words: Inhibition of human ERG at 1 uM by patch clamp assay.
Series [17] is described as follows: Drug level in Sprague-Dawley rat brain assessed as 6-(4-chlorophenyl)-3-(4-((3-hydroxyoxetan-3-yl)methoxy)-3-methoxyphenyl)thieno[3,2-d]pyrimidin-4(3H)-one level measured on day 4 post 20 hrs of last dosage. The series is classed as ADME, tissue-based. The settings on record: in vivo, read-out: Ct. An outline of the steps: (§4)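 Sub-chronic study in Sprague-Dawley rats: oral glycinate prodrug at 3, 10 and 30 mg/kg once daily for 4 days, vehicle 0.5% Methocel/0.1% Tween 80/99.4% water; parent compound measured in brain on day 4 at 20 h.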

Series [18] can be described thus: Plasma concentration in Sprague-Dawley rat assessed as 6-(4-chlorophenyl)-3-(4-((3-hydroxyoxetan-3-yl)methoxy)-3-methoxyphenyl)thieno[3,2-d]pyrimidin-4(3H)-one level measured on day 4 post 20 hrs of last dosage. An outline of the steps:
(§5)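 SD rats dosed orally once daily for 4 days at 3, 10 and 30 mg/kg, as glycine prodrug in 0.5% Methocel/0.1% Tween 80 vehicle. Parent plasma and brain levels taken on day 4 at 20 h; n = 8. Biliary lesions examined.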

In series [19] the test system is Rattus norvegicus. The series can be described thus: Antiobesity activity in DIO Sprague-Dawley rat assessed as body weight loss at 10 mg/kg, po qd for 4 days. The series is classed as functional. An outline of the steps:
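Sprague-Dawley rats dosed orally once daily for 4 days at 3, 10 and 30 mg/kg (vehicle 0.5% Methocel/0.1% Tween 80/99.4% water), n = 8; body weight change from baseline versus vehicle-treated animals, value given for 10 mg/kg.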

In series [20] the test system is Rattus norvegicus. In words: Toxicity in Sprague-Dawley rat assessed as incidence of biliary lesions at 30 mg/kg, po for 4 days. The series is classed as organism-based. The following applies: in vivo, 96 h. An outline of the steps: as §5
Series [21] is described as follows: Plasma concentration in Sprague-Dawley rat assessed as 6-(4-chlorophenyl)-3-(4-((3,3-difluoro-1-hydroxycyclobutyl)methoxy)-3-methoxyphenyl)thieno[3,2-d]pyrimidin-4(3H)-one level measured on day 4 post 20 hrs of last dosage. An outline of the steps:
as §5

Series [22] can be described thus: Drug level in Sprague-Dawley rat brain assessed as 6-(4-chlorophenyl)-3-(4-((3,3-difluoro-1-hydroxycyclobutyl)methoxy)-3-methoxyphenyl)thieno[3,2-d]pyrimidin-4(3H)-one level measured on day 4 post 20 hrs of last dosage. The series is classed as ADME, tissue-based. The following applies: in vivo, read-out: Ct. The gist of the method:
as §4

The nature of series [23]: Ratio of drug level in brain to plasma in Sprague-Dawley rat at 10 mg/kg, po measured after 8 hrs. The format is ADME, organism-based. The settings on record: brain and plasma, read-out: BPR. The gist of the method: as §3

SMILES strings stand for the structures.

hERG (KCNH2), sequence (Q12809 whole entry): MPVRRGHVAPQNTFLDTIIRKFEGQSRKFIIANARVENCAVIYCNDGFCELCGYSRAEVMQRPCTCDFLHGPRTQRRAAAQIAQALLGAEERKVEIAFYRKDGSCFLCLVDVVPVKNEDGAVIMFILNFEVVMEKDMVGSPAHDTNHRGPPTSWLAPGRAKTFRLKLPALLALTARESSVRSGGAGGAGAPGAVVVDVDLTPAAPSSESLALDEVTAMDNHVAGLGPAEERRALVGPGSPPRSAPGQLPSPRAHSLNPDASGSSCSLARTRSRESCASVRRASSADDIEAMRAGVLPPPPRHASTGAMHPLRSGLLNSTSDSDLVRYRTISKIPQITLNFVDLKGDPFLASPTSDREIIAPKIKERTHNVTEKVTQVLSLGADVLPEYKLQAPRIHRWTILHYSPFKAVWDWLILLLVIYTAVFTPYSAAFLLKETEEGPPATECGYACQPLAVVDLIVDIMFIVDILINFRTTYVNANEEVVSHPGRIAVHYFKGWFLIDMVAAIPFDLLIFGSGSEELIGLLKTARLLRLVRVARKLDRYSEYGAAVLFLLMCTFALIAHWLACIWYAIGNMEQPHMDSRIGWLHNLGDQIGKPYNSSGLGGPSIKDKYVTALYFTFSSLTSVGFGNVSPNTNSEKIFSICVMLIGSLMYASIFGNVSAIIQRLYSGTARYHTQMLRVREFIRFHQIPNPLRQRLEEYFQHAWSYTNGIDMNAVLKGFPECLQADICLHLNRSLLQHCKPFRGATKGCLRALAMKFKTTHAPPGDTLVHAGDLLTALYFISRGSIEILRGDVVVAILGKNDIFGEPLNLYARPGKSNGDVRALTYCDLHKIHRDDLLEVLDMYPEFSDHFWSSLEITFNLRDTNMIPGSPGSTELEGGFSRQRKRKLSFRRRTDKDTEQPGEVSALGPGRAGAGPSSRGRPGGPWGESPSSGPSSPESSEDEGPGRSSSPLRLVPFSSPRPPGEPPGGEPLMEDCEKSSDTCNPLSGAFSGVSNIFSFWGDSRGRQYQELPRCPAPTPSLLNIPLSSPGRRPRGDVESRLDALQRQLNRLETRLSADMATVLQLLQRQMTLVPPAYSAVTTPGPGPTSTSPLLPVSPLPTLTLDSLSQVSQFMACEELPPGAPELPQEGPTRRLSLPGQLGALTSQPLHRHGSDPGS

Turning to `COc1cc(-n2cnc3cc(-c4ccc(Cl)cc4)sc3c2=O)ccc1OCCN1CCCC1`, the Ki in series [1] is 2.9 to 3.8 nM.

Take `COc1cc(-n2cnc3cc(-c4ccc(Cl)cc4)sc3c2=O)ccc1OCC(C)(C)O`: the remaining at 10 min, 3 µM is 100% in series [2], 98% in series [3] and 90% in [9]. This compound had a solubility in series [4] of less than 1 µg/mL. The concentration at 8 h was 7800 nM in series [5] and 3530 nM in series [7]. Further, the logP in [6] was determined as 4.5. Besides, in series [8], the Fu came out at 0.8%.

On to `COc1cc(-n2cnc3cc(-c4ccc(Cl)cc4)sc3c2=O)ccc1OCC1(O)CCCC1`, for which the remaining at 10 min, 3 µM in [2] turned out to be 73%; in series [3], 14%. The solubility in series [4] was less than 1 µg/mL. Besides, the Ki in series [1] is 11.9 nM. In addition, the fraction unbound at 96 h in series [10] is less than 0.02. Besides, the logP in series [6] was determined as 4.7.

Regarding `COc1cc(-n2cnc3cc(-c4ccc(Cl)cc4)sc3c2=O)ccc1OCC1(OC(=O)CN)CC1`, the AUC in [11] is 5.9 µM·h. The values for the concentration at 8 h in series [5] and in series [7] were less than 3 nM and 113 nM, respectively.

Turning to `Cc1c(C(=O)NN2CCCCC2)nn(-c2ccc(Cl)cc2Cl)c1-c1ccc(Cl)cc1` [RIMONABANT], the Activity in the series with Rattus norvegicus [12] amounted to 27%; in the series with Rattus norvegicus [13], 8.5%.

Consider `COc1cc(-n2cnc3cc(-c4ccc(Cl)cc4)sc3c2=O)ccc1OCC1(O)CCOCC1`, for which the remaining at 10 min, 3 µM is 87% in series [2], 27% in series [3] and 98% in [9]. Also, in [4], the solubility is less than 1 µg/mL. Also, the Ki in [1] came to 11.2 nM. The results for the concentration at 8 h in series [14] and in series [15] were less than 3 nM and 29 nM, respectively. The fraction unbound at 96 h in series [10] was less than 0.02. The compound also had a logP in [6] of 4.2. This compound gave an AUC at 8 h in series [16] of 0.4 µM·h.

For `COc1cc(-n2cnc3cc(-c4ccc(Cl)cc4)sc3c2=O)ccc1OCC(C)(C)OP(=O)(O)O`, in series [4], the solubility is less than 1 µg/mL.

As for `COc1cc(-n2cnc3cc(-c4ccc(Cl)cc4)sc3c2=O)ccc1OCC1(O)CC1`, the remaining at 10 min, 3 µM is 94% in series [2], 61% in series [3] and 99% in series [9]. Further, the solubility in [4] was less than 1 µg/mL. This compound also registered a Ki in [1] of 17.5 nM. For the same compound, the fraction unbound at 96 h in [10] is less than 0.02. This compound also returned a logP in [6] of 4.1.

Regarding `COc1cc(-n2cnc3cc(-c4ccc(Cl)cc4)sc3c2=O)ccc1OC[C@@H](C)O`, the Ki in series [1] was found to be 9.5 nM. Also, the inhibition at 1 µM on hERG (KCNH2) was found to be 43.8%.

Take `COc1cc(-n2cnc3cc(-c4ccc(Cl)cc4)sc3c2=O)ccc1OCC1(OC(=O)CN)COC1`: in [11], the AUC is 34.9 µM·h. Moreover, the concentration in series [17] is less than 3 nM; in series [18], 37 nM. In addition, the concentration at 8 h in [5] was found to be 1130 nM; in series [7], 1160 nM. Further, in the series on Rattus norvegicus [19], the Activity is recorded as 0%.

On to `COc1cc(-n2cnc3cc(-c4ccc(Cl)cc4)sc3c2=O)ccc1OCC1(OC(=O)CN)CCC1`, for which the AUC in series [11] turned out to be 1.3 µM·h. This compound also gave a solubility in series [4] of less than 1 µg/mL. Moreover, the figures for the concentration at 8 h in series [5] and in series [7] were less than 3 nM and 15 nM, respectively.

On to `COc1cc(-n2cnc3cc(-c4ccc(Cl)cc4)sc3c2=O)ccc1OCC1(O)CCC1`, for which the remaining at 10 min, 3 µM in series [3] stood at 24%. For the same compound, in [4], the solubility is less than 1 µg/mL. This compound also had a Ki in series [1] of 9.8 nM. Further, the concentration at 8 h was less than 3 nM in series [14] and 6 nM in series [15]. Moreover, in [10], the fraction unbound at 96 h is less than 0.02. In [6], this compound came in with a logP of 4.7. In addition, the AUC at 8 h in [16] was determined as 0.2 µM·h.

As for `COc1cc(-n2cnc3cc(-c4ccc(Cl)cc4)sc3c2=O)ccc1OCC1(O)COC1`, the remaining at 10 min, 3 µM is 100% in series [2], 47% in [3] and 100% in series [9]. The solubility in [4] was less than 1 µg/mL. In series [1], this compound came in with a Ki of 8.7 nM. Further, the Activity with Rattus norvegicus [20] is 40%. For the same compound, the fraction unbound at 96 h in [10] is less than 0.02. In series [6], the logP was 3.8.

Regarding `COc1cc(-n2cnc3cc(-c4ccc(Cl)cc4)sc3c2=O)ccc1OCC1(OC(=O)CN)CC(F)(F)C1`, the AUC in series [11] is 38.1 µM·h. Also, the concentration in [21] came to 12800 nM; in series [22], 7960 nM. This compound yielded a solubility in series [4] of less than 1 µg/mL. Moreover, the concentration at 8 h stood at 11300 nM in [5] and 4500 nM in series [7]. For the same compound, the Kp at 8 h in [23] was 2.5. Moreover, in the series on Rattus norvegicus [19], the Activity turned out to be 6.4%.

For the origin of these results see ChEMBL document CHEMBL3856239, “Synthesis and Antiobesity Properties of 6-(4-Chlorophenyl)-3-(4-((3,3-difluoro-1-hydroxycyclobutyl)methoxy)-3-methoxyphenyl)thieno[3,2-d]pyrimidin-4(3H)-one (BMS-814580): A Highly Efficacious Melanin Concentrating Hormone Receptor 1 (MCHR1) Inhibitor” (J Med Chem, 2016).
